The record followed here is BindingDB's records for doi:10.1021/acs.jmedchem.8b02026 (Leiden University, 2019).

One may read the Ki as a measure of affinity in units of concentration, obtained from inhibition or displacement. Broadly, the IC50 is the concentration at which inhibition is half-maximal.

Test [1] deals with T1, Adenosine receptor A3 (Homo sapiens, UniProt P0DMS8).
T1 sequence (P0DMS8 whole entry): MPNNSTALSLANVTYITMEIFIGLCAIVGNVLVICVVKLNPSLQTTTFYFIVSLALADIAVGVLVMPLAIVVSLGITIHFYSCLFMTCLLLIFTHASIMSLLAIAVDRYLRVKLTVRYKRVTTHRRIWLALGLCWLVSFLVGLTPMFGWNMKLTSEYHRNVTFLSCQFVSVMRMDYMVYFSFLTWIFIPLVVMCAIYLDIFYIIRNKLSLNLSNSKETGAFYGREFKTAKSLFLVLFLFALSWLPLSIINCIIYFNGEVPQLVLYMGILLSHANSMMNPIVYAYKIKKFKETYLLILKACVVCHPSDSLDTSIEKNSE
Briefly: Displacement of [3H]PSB11 from human A3 adenosine receptor expressed in CHO cell membranes measured after 2 hrs by scintillation spectrometric method. (In general: Displacement assays read how much labelled ligand stays bound in the presence of the test substance.)

For test [2], the target named is Adenosine receptor A2a (Homo sapiens, UniProt P29274). As to the kind of experiment: Displacement of [3H]ZM241385 from human A2A adenosine receptor expressed in HEK293 cell membranes measured after 2 hrs by scintillation spectrometric method.
The target of test [3] is T2, Adenosine receptor A1 (Homo sapiens, UniProt P30542).
T2 sequence (P30542 whole entry): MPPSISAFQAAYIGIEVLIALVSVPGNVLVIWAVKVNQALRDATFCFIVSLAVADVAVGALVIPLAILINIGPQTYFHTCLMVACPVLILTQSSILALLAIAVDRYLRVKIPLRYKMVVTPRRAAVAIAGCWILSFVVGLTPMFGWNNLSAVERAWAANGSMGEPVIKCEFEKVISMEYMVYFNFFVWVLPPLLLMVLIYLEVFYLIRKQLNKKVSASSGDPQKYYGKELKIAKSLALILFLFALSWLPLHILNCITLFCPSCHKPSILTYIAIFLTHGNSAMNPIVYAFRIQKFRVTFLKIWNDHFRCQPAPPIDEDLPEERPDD
Briefly: Displacement of [3H]DPCPX from human A1 adenosine receptor expressed in CHO cell membranes measured after 2 hrs by scintillation spectrometric method.

The target in test [4] is T3, Adenosine receptor A3 (Homo sapiens, UniProt P0DMS8, Y265F).
T3 sequence (P0DMS8 whole entry): T1 sequence (P0DMS8 whole entry)
Briefly: Displacement of [3H]PSB11 from human A3 adenosine receptor Y265F (7.36) mutant transiently expressed in CHOK1 cell membranes measured after 2 hrs by scintillation spectrometric method. The procedure, abridged: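 Membranes (15 µg) in 50 mM Tris-HCl, 5 mM MgCl2, 0.01% CHAPS, 1 mM EDTA, pH 7.4. Six competitor concentrations with ~10 nM [3H]PSB-11, 2 h at 25 °C. NSB from 100 µM NECA; filtration and scintillation counting; one-site fit. Three experiments, duplicate.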

Structures are written as SMILES.

Sequence of Adenosine receptor A2a (P29274 whole entry): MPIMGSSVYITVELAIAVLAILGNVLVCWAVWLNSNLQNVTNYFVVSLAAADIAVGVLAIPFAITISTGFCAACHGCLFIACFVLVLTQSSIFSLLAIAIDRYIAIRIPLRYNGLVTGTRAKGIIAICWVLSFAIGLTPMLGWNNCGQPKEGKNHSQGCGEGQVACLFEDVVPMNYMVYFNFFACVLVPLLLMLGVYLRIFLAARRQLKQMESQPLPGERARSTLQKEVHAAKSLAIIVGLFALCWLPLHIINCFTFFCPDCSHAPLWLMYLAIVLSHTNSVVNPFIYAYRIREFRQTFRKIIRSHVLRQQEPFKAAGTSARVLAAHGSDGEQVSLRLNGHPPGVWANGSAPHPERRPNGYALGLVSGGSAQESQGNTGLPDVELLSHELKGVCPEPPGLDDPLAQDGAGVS

In test [1], `CCCn1c(=O)c2c(nc3cc(OC)ccn32)n(CCCCNC(=O)c2ccc(S(=O)(=O)F)cc2)c1=O` returned a Ki of 32 nM.

In the case of `CCCn1c(=O)c2c(nc3cc(OC)ccn32)n(CCCCOC(=O)c2cccc(S(=O)(=O)F)c2)c1=O`, the Ki in test [1] amounted to 79 nM.

In test [1], `CCCn1c(=O)c2c(nc3cc(OC)ccn32)n(CCCOC(=O)c2ccc(S(=O)(=O)F)cc2)c1=O` registered a Ki of 20 nM.

On to `CCCn1c(=O)c2c(nc3cc(OC)ccn32)n(CCCNC(=O)c2ccc(S(=O)(=O)F)cc2)c1=O`, for which the Ki was found to be 1.26 µM in test [2] and 0.794 µM in test [3].

For the compound `CCCn1c(=O)c2c(nc3cc(OC)ccn32)n(CCCOC(=O)c2cccc(S(=O)(=O)F)c2)c1=O`, the Ki in test [1] was determined as 100 nM.

Take `CCCn1c(=O)c2c(nc3cc(OC)ccn32)n(CCCNC(=O)c2ccc(S(C)(=O)=O)cc2)c1=O`: the values for the Ki in test [2] and in test [3] were 6.31 µM and 15.8 µM, respectively. Further, in test [4], the IC50 came to 794 nM.

`CCCn1c(=O)c2c(nc3cc(OC)ccn32)n(CCCCNC(=O)c2cccc(S(=O)(=O)F)c2)c1=O`: the affinity in test [1], expressed as Ki, was 158 nM.

As for `CCCn1c(=O)c2c(nc3cc(OC)ccn32)n(CCCCOC(=O)c2ccc(S(=O)(=O)F)cc2)c1=O`, in test [1], the affinity, expressed as Ki, was 32 nM.

In test [1], `CCCn1c(=O)c2c(nc3cc(OC)ccn32)n(CCOC(=O)c2ccc(S(=O)(=O)F)cc2)c1=O` registered a Ki of 200 nM.

`CCCn1c(=O)c2c(nc3cc(OC)ccn32)n(CCCNC(=O)c2cccc(S(=O)(=O)F)c2)c1=O`: the Ki in test [1] amounted to 32 nM.

Consider `CCCn1c(=O)c2c(nc3cc(OC)ccn32)n(CCOC(=O)c2cccc(S(=O)(=O)F)c2)c1=O`, for which, in test [1], the Ki was found to be 398 nM.
